Measurements from publication PMC3818380 (Archives of biochemistry and biophysics, 2013).

Biological target: interphotoreceptor retinoid-binding protein (IRBP) (Bos taurus, UniProt P12661)
Assay: Surface plasmon resonance
Design: species or system bovine
Conditions: for Stoichiometry (No. of sites): SPR, 25°C, n=3, ligand:IRBP binding stoichiometry; for kon: pH 7.4, read-out: ka, association rate constant; for koff: pH 7.4, read-out: kd, dissociation rate constant
How it was run: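 IRBP purified by chromatography from dark-adapted bovine retinas and amine-coupled at 10 µg/mL in 10 mM sodium acetate pH 4.5 to 10–12 kRU, with an unmodified reference channel. Running buffer 10 mM PBS pH 7.4, 0.01% Tween-20, 3% DMSO; for fatty acids, HEPES pH 7.4, 0.01% Tween-20, 3% ethanol. Seven two-fold FastStep injections, typically 0.01–15 µM, in triplicate at 25°C. Data double-referenced and globally fitted.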

interphotoreceptor retinoid-binding protein (IRBP), sequence (P12661 23-1286): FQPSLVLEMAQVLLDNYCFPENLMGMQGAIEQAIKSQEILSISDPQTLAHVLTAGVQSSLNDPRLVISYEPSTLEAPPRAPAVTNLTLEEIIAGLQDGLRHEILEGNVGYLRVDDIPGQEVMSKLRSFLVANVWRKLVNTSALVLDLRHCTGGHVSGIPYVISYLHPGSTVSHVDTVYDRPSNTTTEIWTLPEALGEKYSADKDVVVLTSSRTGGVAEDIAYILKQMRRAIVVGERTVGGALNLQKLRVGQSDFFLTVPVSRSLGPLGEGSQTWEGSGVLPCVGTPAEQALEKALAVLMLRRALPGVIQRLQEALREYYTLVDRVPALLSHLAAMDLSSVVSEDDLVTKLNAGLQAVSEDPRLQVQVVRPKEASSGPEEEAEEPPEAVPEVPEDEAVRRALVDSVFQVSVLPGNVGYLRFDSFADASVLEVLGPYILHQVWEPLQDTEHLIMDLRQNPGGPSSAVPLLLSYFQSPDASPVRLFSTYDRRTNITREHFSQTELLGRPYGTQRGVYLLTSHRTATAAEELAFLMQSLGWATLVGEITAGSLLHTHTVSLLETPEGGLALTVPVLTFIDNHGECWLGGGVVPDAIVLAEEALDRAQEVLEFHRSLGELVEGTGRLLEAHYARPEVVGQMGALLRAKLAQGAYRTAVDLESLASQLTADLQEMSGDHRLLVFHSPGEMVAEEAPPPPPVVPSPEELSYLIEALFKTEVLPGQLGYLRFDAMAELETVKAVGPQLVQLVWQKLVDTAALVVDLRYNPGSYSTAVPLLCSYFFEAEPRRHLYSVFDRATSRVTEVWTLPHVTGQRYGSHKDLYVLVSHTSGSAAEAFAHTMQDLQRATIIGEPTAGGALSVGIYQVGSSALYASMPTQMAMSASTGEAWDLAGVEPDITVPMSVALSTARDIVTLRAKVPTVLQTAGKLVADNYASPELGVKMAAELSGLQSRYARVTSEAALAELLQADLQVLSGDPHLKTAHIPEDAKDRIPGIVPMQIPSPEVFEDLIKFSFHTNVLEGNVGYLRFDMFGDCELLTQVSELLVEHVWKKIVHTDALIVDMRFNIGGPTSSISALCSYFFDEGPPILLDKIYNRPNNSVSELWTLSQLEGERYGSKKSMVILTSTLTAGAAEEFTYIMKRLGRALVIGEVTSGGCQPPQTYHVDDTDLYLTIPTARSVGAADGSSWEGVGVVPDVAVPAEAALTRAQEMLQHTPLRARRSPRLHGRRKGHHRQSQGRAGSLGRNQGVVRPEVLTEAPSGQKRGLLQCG

Row | Compound | Stoichiometry (No. of sites) | Kd | kon | koff
1 | CC1=C(/C=C/C(C)=C/C=C/C(C)=C/C=O)C(C)(C)CCC1 [11-cis-retinal] | 3.1 |  |  | 
2 | CCCCCCCCCCCCCCCCCCCC(=O)O [Arachidic acid] | 3.7 | 10.2 ± 0.7 µM | 280000 ± 1e+09 M⁻¹ s⁻¹ | 2.8 ± 0.1 s⁻¹
3 | CCCCC/C=C\C/C=C\C/C=C\C/C=C\CCCC(=O)O [Arachidonic acid] | 3.8 | 10 ± 0.1 µM | 24000 ± 3e+07 M⁻¹ s⁻¹ | 0.24 ± 0.3 s⁻¹
4 | CC1=C(/C=C/C(C)=C/C=C/C(C)=C/C=C/C=C(C)/C=C/C=C(C)/C=C/C2=C(C)C(=O)[C@@H](O)CC2(C)C)C(C)(C)C[C@H](O)C1=O [Astaxanthin] | 3.4 | 1.64 ± 0.06 µM | 26800 ± 9e+07 M⁻¹ s⁻¹ | 0.04 ± 0.5 s⁻¹
5 | CC/C=C\C/C=C\C/C=C\C/C=C\C/C=C\C/C=C\CCC(=O)O [Docosahexaenoic acid (DHA), Docosahexaenoic acid] | 3.4 | 10 ± 0.1 µM | 20000 ± 2e+07 M⁻¹ s⁻¹ | 0.2 ± 0.2 s⁻¹
6 | CC/C=C\C/C=C\C/C=C\C/C=C\C/C=C\CCCC(=O)O [Eicosapentaenoic acid (EPA), Eicosapentaenoic acid] | 3.4 | 9.4 ± 0.7 µM | 30000 ± 2e+07 M⁻¹ s⁻¹ | 0.28 ± 0.4 s⁻¹
7 | CCCCC/C=C\C/C=C\CCCCCCCC(=O)O [Linoleic acid] | 3.7 | 11 ± 0.2 µM | 23000 ± 4e+07 M⁻¹ s⁻¹ | 0.26 ± 0.4 s⁻¹
8 | CC1=C[C@H](O)CC(C)(C)[C@H]1/C=C/C(C)=C/C=C/C(C)=C/C=C/C=C(C)/C=C/C=C(C)/C=C/C1=C(C)C[C@@H](O)CC1(C)C [Lutein] | 3.4 | 1.06 ± 0.2 µM | 49000 ± 9e+07 M⁻¹ s⁻¹ | 0.05 ± 0.4 s⁻¹
9 | CCCCCCCC/C=C\CCCCCCCC(=O)O [Oleic acid] | 3.6 | 7.3 ± 0.7 µM | 150000 ± 2e+09 M⁻¹ s⁻¹ | 1.1 ± 0.3 s⁻¹
10 | CCCCCCCCCCCCCCCC(=O)O [Palmitic acid] | 3.7 | 11.1 ± 0.7 µM | 360000 ± 2e+09 M⁻¹ s⁻¹ | 0.4 ± 0.1 s⁻¹
11 | CCCCCCCCCCCCCCCCCC(=O)O [Stearic acid] | 3.7 | 7.03 ± 0.1 µM | 32000 ± 4e+07 M⁻¹ s⁻¹ | 0.23 ± 0.6 s⁻¹
12 | CC1=C(/C=C/C(C)=C/C=C/C(C)=C/C=C/C=C(C)/C=C/C=C(C)/C=C/C2=C(C)C[C@@H](O)CC2(C)C)C(C)(C)C[C@H](O)C1 [Zeaxanthin] | 3.3 | 1.64 ± 0.5 µM | 33000 ± 1e+07 M⁻¹ s⁻¹ | 0.05 ± 0.5 s⁻¹
13 | CC1=C(/C=C/C(C)=C/C=C/C(C)=C/C(=O)O)C(C)(C)CCC1 [all -trans -retinoic acid] | 3.4 | 3.5 ± 0.1 µM | 40000 ± 1e+07 M⁻¹ s⁻¹ | 0.14 ± 0.2 s⁻¹
14 | CC1=C(/C=C/C(C)=C/C=C/C(C)=C/C=O)C(C)(C)CCC1 [all-trans-retinal] | 3.2 |  |  | 
15 | CC1=C(/C=C/C(C)=C/C=C/C(C)=C/CO)C(C)(C)CCC1 [all-trans-retinol] | 3.5 |  |  | 
16 | CC1=C(/C=C/C(C)=C/C=C/C(C)=C/C=C/C=C(C)/C=C/C=C(C)/C=C/C2=C(C)CCCC2(C)C)C(C)(C)CCC1 [β-carotene] | 3.1 | 0.92 ± 0.1 µM | 122000 ± 2e+09 M⁻¹ s⁻¹ | 0.11 ± 0.8 s⁻¹
17 | meso-zeaxanthin | 3.2 |  |  | 
